Experimental data taken from ChEMBL document CHEMBL5096186, “Design, Synthesis, and Biological Evaluation of Novel Pyrimido[4,5-b]indole Derivatives Against Gram-Negative Multidrug-Resistant Pathogens” (J Med Chem, 2021).
Converted amounts (≈) assume the structure as drawn. The source made the active and inactive calls. No cut-off for these calls is given here.

Key:
[1] = Metabolic stability in human liver microsome assessed as metabolic bioavailability at 0.1 uM in presence of NADPH incubated upto 60 mins by LC-MS/MS analysis; format: ADME; settings: liver microsomes
How it was run: (§1)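 Compound at 0.1 μM final, in 0.01% DMSO with 0.005% BSA. Incubated with rat or human liver microsomes at 0.33 mg/mL in 0.1 M Tris-HCl, pH 7.4, with 5 mM MgCl₂ and 1 mM NADPH, at 37 °C. Samples at 0, 7, 17, 30 and 60 min quenched with cold methanol and analysed by LC-MS/MS. Half-life, Cl_int and MF% derived as previously described.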

[2] = Clearance in Sprague-Dawley rat at 20 mg/kg, iv measured upto 24 hrs by LC-MS/MS analysis; format: ADME, organism-based; settings: in vivo
How it was run: (§2)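 Male Sprague-Dawley rats, n = 3 per group, single intravenous dose. For 4 mg/kg: 180–280 g rats, vehicle 5% DMSO + 5% EtOH + 40% PEG300 + 50% saline, blood from the retrobulbar vein at 0.05–24 h. For 5 and 20 mg/kg: 180–300 g rats, vehicle 5% DMSO + 5% solutol + 90% saline, sampled at 0.083–24 h. Plasma quantified by LC/MS/MS. Parameters from mean plasma concentration by noncompartmental analysis; values are mean ± standard deviation.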

[3] = Volume of distribution at the steady state in Sprague-Dawley rat at 20 mg/kg, iv measured upto 24 hrs by LC-MS/MS analysis; format: ADME, organism-based; settings: in vivo, read-out: Vdss; how it was run: as §2
[4] = Metabolic stability in rat liver microsome assessed as elimination half life at 0.1 uM in presence of NADPH incubated upto 60 mins by LC-MS/MS analysis; format: ADME; settings: liver microsomes, read-out: beta t1/2; how it was run: as §1
[5] = tested on: Acinetobacter baumannii; assay: Bactericidal activity against OXA23-producing multidrug resistant Acinetobacter baumannii infected in dosed kunming mouse at 30 mg/kg, iv measured after 24 hrs; format: functional, organism-based
How it was run: (§3)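 Neutropenic thigh model in Kunming mice (18−22 g, half male/half female; 8 per dosed group, 13 vehicle). Cyclophosphamide given ip 4 days (150 mg/kg) and 1 day (100 mg/kg) before infection. Right posterior thigh injected im with 0.1 mL of 10⁷ cfu/mL OXA-23 MDR A. baumannii clinical isolate. Iv tail dosing at 10, 20, 30 mg/kg 2 h post-infection; levofloxacin 30 mg/kg iv; saline vehicle. Thighs homogenised in saline for cfu after 24 h.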

[6] = Elimination half life in Sprague-Dawley rat at 20 mg/kg, iv measured upto 24 hrs by LC-MS/MS analysis; format: ADME, organism-based; settings: in vivo, read-out: beta t1/2 (converted); how it was run: as §2
[7] = target: Voltage-gated inwardly rectifying potassium channel KCNH2 (Homo sapiens, UniProt Q12809); assay: Inhibition of hERG potassium channel assessed as […] at -80 mV holding potential incubated for 120 seconds by whole cell-automated voltage clamp analysis assay; format: toxicity
Sequence of Voltage-gated inwardly rectifying potassium channel KCNH2 (Q12809 whole entry): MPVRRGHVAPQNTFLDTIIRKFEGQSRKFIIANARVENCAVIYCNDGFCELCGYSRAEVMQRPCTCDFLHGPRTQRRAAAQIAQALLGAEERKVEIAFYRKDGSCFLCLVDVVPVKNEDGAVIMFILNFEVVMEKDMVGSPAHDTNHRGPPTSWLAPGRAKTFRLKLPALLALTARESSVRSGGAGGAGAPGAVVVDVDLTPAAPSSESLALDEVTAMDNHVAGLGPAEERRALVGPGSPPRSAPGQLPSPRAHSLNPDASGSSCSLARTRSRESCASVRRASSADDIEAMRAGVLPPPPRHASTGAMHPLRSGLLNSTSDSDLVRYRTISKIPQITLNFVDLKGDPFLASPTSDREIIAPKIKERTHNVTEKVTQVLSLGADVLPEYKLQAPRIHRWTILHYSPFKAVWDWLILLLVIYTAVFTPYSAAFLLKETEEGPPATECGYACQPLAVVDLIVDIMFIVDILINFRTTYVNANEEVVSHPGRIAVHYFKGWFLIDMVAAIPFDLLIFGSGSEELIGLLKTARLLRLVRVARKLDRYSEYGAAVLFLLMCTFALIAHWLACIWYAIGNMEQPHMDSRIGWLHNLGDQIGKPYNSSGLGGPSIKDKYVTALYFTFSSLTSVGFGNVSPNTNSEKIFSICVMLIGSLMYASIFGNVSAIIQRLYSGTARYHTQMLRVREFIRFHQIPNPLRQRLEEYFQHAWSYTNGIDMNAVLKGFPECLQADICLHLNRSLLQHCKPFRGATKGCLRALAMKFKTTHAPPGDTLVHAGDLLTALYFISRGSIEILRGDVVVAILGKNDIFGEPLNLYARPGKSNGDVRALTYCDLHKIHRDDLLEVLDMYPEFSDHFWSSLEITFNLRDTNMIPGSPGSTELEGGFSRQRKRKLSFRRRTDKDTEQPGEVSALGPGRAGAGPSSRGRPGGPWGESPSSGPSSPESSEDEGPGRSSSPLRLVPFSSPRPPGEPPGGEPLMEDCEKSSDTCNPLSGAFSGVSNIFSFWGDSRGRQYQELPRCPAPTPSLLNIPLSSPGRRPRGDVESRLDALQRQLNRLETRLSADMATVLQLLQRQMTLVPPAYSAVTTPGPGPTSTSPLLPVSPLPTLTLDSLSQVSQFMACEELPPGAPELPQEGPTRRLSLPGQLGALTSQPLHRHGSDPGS
How it was run: (§4)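 Automated whole-cell patch clamp, holding potential −80 mV. Voltage protocol applied every 20 s. Baseline set with external solution containing 0.1% DMSO and stabilised 3 min. Compound applied until steady state, at least 3 min, then washout. Maximum tested concentration 40 μM, or 3 μM for cisapride as positive control.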

[8] = tested on: Klebsiella pneumoniae; assay: Antibacterial activity agains wild type Klebsiella pneumoniae ATCC BAA-1705 assessed as reduction in bacterial growth incubated for 18 to 20 hrs by CLSI based microdilution method; format: functional; settings: time 18-20 hrs
How it was run: (§5)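 CLSI broth microdilution. Compounds in DMSO (levofloxacin and meropenem in water), serial twofold dilutions in broth, 64 to 0.008 μg/mL. […] Results reported as MIC ranges across strains.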

[9] = tested on: Pseudomonas aeruginosa; assay: Antibacterial activity against IMP4-producing multidrug resistant Pseudomonas aeruginosa assessed as reduction in bacterial growth incubated for 18 to 20 hrs by CLSI based microdilution method; format: functional; settings: time 18-20 hrs
How it was run: (§6)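 Broth microdilution per CLSI. Compounds dissolved in DMSO (levofloxacin and meropenem in water) as 64 μg/mL stock, then serial twofold dilutions in broth giving 64 to 0.008 μg/mL. […] Clinical isolates tested as several strains per group; racemic GP-1 served as positive control; values given as MIC ranges.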

[10] = tested on: Acinetobacter baumannii; assay: Antibacterial activity against wild type Acinetobacter baumannii NCTC 13304 assessed as reduction in bacterial growth incubated for 18 to 20 hrs by CLSI based microdilution method; format: functional; settings: time 18-20 hrs; how it was run: as §6
[11] = tested on: Escherichia coli; assay: Antibacterial activity against multidrug resistant wild type Escherichia coli ATCC BAA-2340 assessed as reduction in bacterial growth incubated for 18 to 20 hrs by CLSI based microdilution method; format: functional; settings: time 18-20 hrs; how it was run: as §6
[12] = Cytotoxicity against human L02 cells assessed as cell viability measured for 48 hrs by CCK-8 assay; format: toxicity, cell-based
How it was run: (§7)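 Cells seeded at 1 × 10⁴ per well and grown for 48 h. Then exposed to test articles at 1–200 μM for another 48 h (n = 6). Viability by CCK-8 added for 2 h, absorbance read at 450 nm. CC50 calculated and reported as the mean.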

[13] = Metabolic stability in rat liver microsome assessed as metabolic bioavailability at 0.1 uM in presence of NADPH incubated upto 60 mins by LC-MS/MS analysis; format: ADME; settings: liver microsomes; how it was run: as §1
[14] = MRT in Sprague-Dawley rat at 20 mg/kg, iv measured upto 24 hrs by LC-MS/MS analysis; format: ADME, organism-based; settings: in vivo; how it was run: as §2
[15] = tested on: Acinetobacter baumannii; assay: Antibacterial activity agains OXA23-producing multidrug resistant Acinetobacter baumannii assessed as reduction in bacterial growth incubated for 18 to 20 hrs by CLSI based microdilution method; format: functional; settings: time 18-20 hrs; how it was run: as §6
[16] = Volume of distribution at the steady state in Sprague-Dawley rat at 5 mg/kg, iv measured upto 24 hrs by LC-MS/MS analysis; format: ADME, organism-based; settings: in vivo, read-out: Vdss; how it was run: as §2
[17] = tested on: Escherichia coli; assay: Antibacterial activity against ESBL-producing multidrug resistant Escherichia coli assessed as reduction in bacterial growth incubated for 18 to 20 hrs by CLSI based microdilution method; format: functional; settings: time 18-20 hrs; how it was run: as §6
[18] = tested on: Klebsiella pneumoniae; assay: Antibacterial activity agains wild type Klebsiella pneumoniae ATCC BAA-2470 assessed as reduction in bacterial growth incubated for 18 to 20 hrs by CLSI based microdilution method; format: functional; settings: time 18-20 hrs; how it was run: as §6
[19] = Clearance in Sprague-Dawley rat at 5 mg/kg, iv measured upto 24 hrs by LC-MS/MS analysis; format: ADME, organism-based; settings: in vivo; how it was run: as §2
[20] = AUC (0 to infinity) in Sprague-Dawley rat at 20 mg/kg, iv measured upto 24 hrs by LC-MS/MS analysis; format: ADME, organism-based; design: dose 20 mg/kg, time < 24 hrs, route iv; settings: in vivo; how it was run: as §2
[21] = tested on: Klebsiella pneumoniae; assay: Antibacterial activity against KPC2-producing multidrug resistant Klebsiella pneumoniae assessed as reduction in bacterial growth incubated for 18 to 20 hrs by CLSI based microdilution method; format: functional; settings: time 18-20 hrs; how it was run: as §6
[22] = tested on: Acinetobacter baumannii; assay: Antibacterial activity against OXA23-producing multidrug resistant Acinetobacter baumannii infected in iv dosed kunming mouse measured after 24 hrs; format: functional, organism-based; settings: dose 10-30 mg/kg, DDE = dose-dependent effect; how it was run: as §3
[23] = tested on: Escherichia coli; assay: Antibacterial activity against multidrug resistant wild type Escherichia coli NCTC 13353 assessed as reduction in bacterial growth incubated for 18 to 20 hrs by CLSI based microdilution method; format: functional; settings: time 18-20 hrs; how it was run: as §6
[24] = Metabolic stability in human liver microsome assessed as elimination half life at 0.1 uM in presence of NADPH incubated upto 60 mins by LC-MS/MS analysis; format: ADME; settings: liver microsomes, read-out: beta t1/2; how it was run: as §1
[25] = target: hERG (KCNH2) potassium channel (Homo sapiens, UniProt Q12809); assay: Inhibition of hERG potassium channel assessed as maximum inhibition rate at 40 uM at -80 mV holding potential incubated for 120 seconds by whole cell-automated voltage clamp analysis assay relative to control; format: toxicity; settings: time 120 sec; how it was run: as §4
Sequence of hERG (KCNH2) potassium channel (Q12809 whole entry): as above

[26] = Metabolic stability in human liver microsome assessed as intrinsic clearance at 0.1 uM in presence of NADPH incubated upto 60 mins by LC-MS/MS analysis; format: ADME; settings: microsomes, 1 h; how it was run: as §1
[27] = AUC (0 to infinity) in Sprague-Dawley rat at 5 mg/kg, iv measured upto 24 hrs by LC-MS/MS analysis; format: ADME, organism-based; design: time < 24 hrs, dose 5 mg/kg, route iv; settings: in vivo; how it was run: as §2
[28] = tested on: Pseudomonas aeruginosa; assay: Antibacterial activity against wild type Pseudomonas aeruginosa ATCC 27853 assessed as reduction in bacterial growth incubated for 18 to 20 hrs by CLSI based microdilution method; format: functional; settings: time 18-20 hrs; how it was run: as §5
[29] = Elimination half life in Sprague-Dawley rat at 5 mg/kg, iv measured upto 24 hrs by LC-MS/MS analysis; format: ADME, organism-based; settings: in vivo, read-out: beta t1/2 (converted); how it was run: as §2
[30] = MRT in Sprague-Dawley rat at 5 mg/kg, iv measured upto 24 hrs by LC-MS/MS analysis; format: ADME, organism-based; settings: in vivo; how it was run: as §2
[31] = Cytotoxicity against human HEK293 cells assessed as cell viability measured for 48 hrs by CCK-8 assay; format: toxicity, cell-based; how it was run: as §7
[32] = Metabolic stability in rat liver microsome assessed as intrinsic clearance at 0.1 uM in presence of NADPH incubated upto 60 mins by LC-MS/MS analysis; format: ADME; settings: microsomes, 1 h; how it was run: as §1

**Q.** Which results are given for `CNc1cc(F)cc2c1[nH]c1nc(Oc3cnc(C)nc3)nc(N3CC(=C(C)[C@@H](C)N)C3)c12`?
**A.** Fh at 1 h, 0.1 µM [1]: 40.8%; clearance [2]: 57.7 mL/min/kg; Vd [3]: 10.8 L/kg; half-life at 0.1 µM [4]: 8.3 min; Activity [5]: Active; half-life [6]: 5.9 h; IC50 [7]: > 40 µM; MIC [8]: 4 µg/mL (≈ 8.92 µM); MIC [9]: 4 µg/mL (≈ 8.92 µM); MIC [10]: 0.25 µg/mL (≈ 0.557 µM); MIC [11]: 0.5 µg/mL (≈ 1.11 µM); CC50 at 48 h [12]: 16 µM; Fh at 1 h, 0.1 µM [13]: 15%; MRT [14]: 3.1 h; MIC [15]: 0.25 µg/mL (≈ 0.557 µM); Vd [16]: 35.7 L/kg; MIC [17]: 0.5 µg/mL (≈ 1.11 µM); MIC [18]: 2 µg/mL (≈ 4.46 µM); clearance [19]: 76.6 mL/min/kg; AUC(0-inf) [20]: 5790 ng·h/mL; MIC [21]: 2 µg/mL (≈ 4.46 µM); Activity [22]: Dde; MIC [23]: 0.125 µg/mL (≈ 0.279 µM); half-life at 0.1 µM [24]: 1.23 h; inhibition at 2 min, 40 µM [25]: 18.3%; CLH [26]: 28.4 mL/min/g; AUC(0-inf) [27]: 1100 ng·h/mL; MIC [28]: 2 µg/mL (≈ 4.46 µM); half-life [29]: 8.5 h; MRT [30]: 7.8 h; CC50 at 48 h [31]: 19 µM; CLH [32]: 252 mL/min/g
